HSF1 inhib: HSF1 inhibitors in luciferase reporter cells, primary screen, cell-based, NIH3T3, luminescence. NIH3T3-HGL HSE-luciferase, MG132-induced, luminescence 8 h; hits give low values. AID 2098, 2009. actives 0.77% (n = 300,000). activity change, negative = inhibition, % at 7.5 µM (by protocol);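 active means more than half of replicate wells show activity change below -50%, luminescence cut by over half; inconclusive means some wells, but at most half, below -50%; inactive means no replicate well below -50%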;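 further: luciferase reports HSF-1 transcriptional activity via heat shock element; 0% = median of DMSO wells and -100% = zero luminescence signal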
HSF1 activator: HSF-1 activators, primary screen, NIH3T3-HGL cells, MG132 stress, luminescence, single point; activation, % at 9 µM; NIH3T3-HGL HSF-1 luciferase reporter, 8 h; 100% = twice DMSO control signal; actives 1.7% (n = 300,000); AID 504408, 2011;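 active means mean replicate activation of at least 50% with a set share of replicates each reaching 50%; inconclusive means only one of those two conditions met; inactive means mean below 50% and too few replicates reaching it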;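 further: 0% = median of the neutral control wells and 100% = twice that signal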
Calb FLC: C. albicans growth inhibition with fluconazole, primary screen, CaCi-2 strain, Alamar Blue fluorescence. C. albicans CaCi-2 + fluconazole, 48 h. growth inhibition, % (test concentration not listed). actives 0.57% (n = 300,000). AID 1979, 2009;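 active means growth inhibition above about 58% in most replicates, limit read from the data, passing the limit was not always enough; inconclusive means exactly half the replicates above a set limit; inactive means most replicates below a set limit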;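 further: all wells also contain fluconazole at 8 µg/ml as a sub-toxic cotreatment; 0% = median of DMSO wells and 100% = median of geldanamycin control wells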
HIF act: HIF pathway transcriptional activators, primary screen, cell-based, U2OS HRE-luciferase, luminescence; U2OS HRE-luciferase reporter; normalized: DMSO 0%, desferrioxamine 100%; actives 0.32% (n = 300,000); activation, % at 7.5 µM (by protocol);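 active means mean activation of at least 10% of the iron chelator positive control signal, with at least half of replicates also reaching 10%; inconclusive means mean and replicate majority disagree about reaching 10%; inactive means mean and most replicates under 10%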
T cruzi inh: inhibitors of intracellular T. cruzi growth, primary screen, luminescence, NIH3T3 host cells; T. cruzi beta-gal in NIH3T3, 90 h; inhibition, % (concentration not given with the values); actives 1.4% (n = 300,000);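 active means mean inhibition across valid replicates above about 55%, limit read from the data; inconclusive means mean below that limit but half or more replicates reach it; inactive means mean below it, under half of replicates reach it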;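 further: signal also drops with host cell toxicity which is not excluded here; 0% = plate median of DMSO wells and 100% = zero luminescence signal; higher percent means less beta-gal luminescence so fewer parasites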
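Assay system: NIH/3T3 host cells with β-galactosidase reporter T. cruzi; input: 5,000 host fibroblasts per well; compound: single 50 nL compound addition per well in DMSO; timing: ≥90 h infection period, 3 h prior cell attachment; measured by: GalScreen β-gal luminescence, detergent lysis, 60 min; evaluation: percent inhibition of parasite-derived β-gal signal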
Numbers without * were called inactive. Only some compounds are listed: those with a hit (about 4.4% of all), similar ones and a draw of the others.

Screening COc1ccc(CNC(=O)N[C@@H](Cc2c[nH]c3ccccc23)C(=O)O)cc1 returned HSF1 inhib -2, HSF1 activator 2, Calb FLC 5, HIF act 1 and T cruzi inh -20.
COc1ccc(N2C(=O)CC(N3CCC(c4nc5ccccc5[nH]4)CC3)C2=O)cc1 (stereo not given) was read as HSF1 inhib -8, HSF1 activator 19, Calb FLC -3, HIF act 0 and T cruzi inh -12.
`CNC(=O)c1c(NC(=O)C2=COCCO2)sc2c1CCCC2` gave HSF1 inhib 8, HSF1 activator 6, Calb FLC -4, HIF act 1 and T cruzi inh -10.
`COc1cccc(N2C(C(C)=O)=NN(c3ccccc3)C2c2ccc(N3CCOCC3)cc2)c1` (stereo not given) gave HSF1 inhib 2, HSF1 activator -11, Calb FLC -27, HIF act 3 and T cruzi inh 77*.
Screening Cc1c(S(=O)(=O)Nc2ccc3c(c2)OCCO3)cnn1C returned HSF1 inhib 5, HSF1 activator -10, Calb FLC -4, HIF act 0 and T cruzi inh 3.
COc1cc(C(C)=O)ccc1Oc1ncccn1 was read as HSF1 inhib -10, HSF1 activator -9, Calb FLC -15, HIF act 0 and T cruzi inh -8.
`O=C(/C=C/c1ccc(O)c([N+](=O)[O-])c1)c1ccc2ccccc2c1` gave HSF1 inhib 3, HSF1 activator 18, Calb FLC 8, HIF act 0 and T cruzi inh 5.
`CCC(C)N(C(=O)COC(=O)COc1c(C)cc(C)cc1C)C1CCS(=O)(=O)C1` (stereo not given) gave HSF1 inhib -1, HSF1 activator -3, Calb FLC -1, HIF act 0 and T cruzi inh -13.
COc1cc(/C=N/N(C)S(=O)(=O)c2ccc(C)cc2)cc([N+](=O)[O-])c1O was read as HSF1 inhib 6, HSF1 activator 22, Calb FLC -1, HIF act 0 and T cruzi inh -7.
For CC(C)(C)c1ccc(OCc2ccc(C(=O)N3CCOCC3)o2)cc1 the results were HSF1 inhib 21, HSF1 activator 58*, Calb FLC 9, HIF act 1 and T cruzi inh 4.
Screening Brc1ccc(-c2ccc(/C=N/Nc3nncc(-c4ccccc4)n3)o2)cc1 returned HSF1 inhib 0, HSF1 activator -10, Calb FLC 45, HIF act 1 and T cruzi inh -5.
CC(C)(C)c1ccc(NC(=O)Cn2cnc3cc([N+](=O)[O-])ccc3c2=O)cc1 was read as HSF1 inhib 3, HSF1 activator 13, Calb FLC 2, HIF act 0 and T cruzi inh 72*.
Cc1cc(/C=C(\C#N)C(=O)Nc2ccccc2)c(C)n1-c1cccnc1 was read as HSF1 inhib 23, HSF1 activator 58*, Calb FLC 22, HIF act 3 and T cruzi inh -2.
Cc1ccc(C)c(Oc2cc(NC(=O)CCCn3nc(C)c([N+](=O)[O-])c3C)cc([N+](=O)[O-])c2)c1 was read as HSF1 inhib 34, HSF1 activator 72*, Calb FLC 0, HIF act 0 and T cruzi inh 52.
`CN(C)CCNC(=O)/C(=C/c1ccc(-c2cccc(Cl)c2)o1)NC(=O)c1ccccc1` gave HSF1 inhib 24, HSF1 activator 66*, Calb FLC -12, HIF act 0 and T cruzi inh 21.
`O=C(NNS(=O)(=O)c1ccc([N+](=O)[O-])cc1)c1cnn(-c2ccccc2)c1-n1cccc1` gave HSF1 inhib 2, HSF1 activator 10, Calb FLC -10, HIF act 1 and T cruzi inh 1.
For COc1ccc(NC(=O)c2ccc(C)o2)c([N+](=O)[O-])c1 the results were HSF1 inhib 7, HSF1 activator 31, Calb FLC -2, HIF act 2 and T cruzi inh -6.
CN1CCN(c2nc(-c3ccc(C(C)(C)C)cc3)nc3ccccc23)CC1 was read as HSF1 inhib -80*, HSF1 activator -84, Calb FLC 13, HIF act -18 and T cruzi inh 37.
For Cc1ccc(Cc2cnc(N3C(=N)SC(C)C3=O)s2)cc1 (stereo not given) the results were HSF1 inhib -1, HSF1 activator -11, Calb FLC 82*, HIF act 0 and T cruzi inh 1.
C/C(=N\NC(=O)c1c[nH]c2ccccc12)c1ccco1 was read as HSF1 inhib 0, HSF1 activator 8, Calb FLC -15, HIF act 2 and T cruzi inh -8.
For CC(C)(C)C(=O)N(Cc1ccc(Cl)cc1)Cc1cccnc1 the results were HSF1 inhib -7, HSF1 activator 9, Calb FLC -1, HIF act 0 and T cruzi inh 16.
Screening CC1=C(C(=O)N2CCOCC2)C(c2c(C)cc(C)cc2C)NC(=S)N1 (stereo not given) returned HSF1 inhib 64, HSF1 activator 95*, Calb FLC 19, HIF act 0 and T cruzi inh 11.
Screening Cc1cc(C)c2c(N)c(C(=O)c3ccc(Cl)cc3Cl)sc2n1 returned HSF1 inhib -27, HSF1 activator -31, Calb FLC -5, HIF act 0 and T cruzi inh 39.
O=C1CCC(=O)N1c1ccc(-c2nc3ccccc3s2)cc1 was read as HSF1 inhib -72*, HSF1 activator -72, Calb FLC 5, HIF act 1 and T cruzi inh -1.
For CC(C)(C)c1cc(C(=O)NNc2ccc(OC(F)(F)F)cc2)n(Cc2ccccc2)n1 the results were HSF1 inhib -4, HSF1 activator 13, Calb FLC 81*, HIF act 0 and T cruzi inh 39.
Cc1ccc(OCC(=O)N/N=C/c2ccc([N+](=O)[O-])o2)cc1 was read as HSF1 inhib 16, HSF1 activator 22, Calb FLC 39, HIF act 0 and T cruzi inh 66*.
Screening CN1CC(c2ccc(Cl)c(Cl)c2)[C@@]2(COc3ccccc3C2=O)[C@@]12C(=O)Nc1ccccc12 (stereo not given in full) returned HSF1 inhib -2, HSF1 activator 4, Calb FLC -10, HIF act -2 and T cruzi inh 49.
CC(C)(C)n1nnnc1C(c1cccc(C#N)c1)N1CCC(Cc2ccccc2)CC1 (stereo not given) was read as HSF1 inhib 1, HSF1 activator 0, Calb FLC 9, HIF act 0 and T cruzi inh 81*.
Screening CCCCNC(=O)c1cn(-c2ccc(OCC)cc2)c(=O)c2cc(OC)c(OC)cc12 returned HSF1 inhib -7, HSF1 activator -1, Calb FLC 1, HIF act 0 and T cruzi inh 3.

High-throughput results as filed in PubChem.
